An excerpt weighted towards active compounds, which were near 3.5% of everything screened.
RGS4 pot: RGS4 potentiation or activation; HEK293 M3R/inducible RGS4, carbachol calcium flux Fluo4; hits give low values; B-score at 10 µM; 310,000 tested, 0.92% active; AID 463111;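 active = B-score of the integrated calcium signal more than 4 SD below the library mean, with starting fluorescence not abnormally high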;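 note: negative B-score means reduced calcium response which marks RGS4 activation or potentiation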
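test system = HEK293 cells with stable M3R and inducible RGS4 | schedule = recording 10 s baseline at 1 Hz, 100 s post-agonist | technique = Fluo4-AM (2 µM) calcium-flux fluorescence, kinetic read | measure = Agonist-evoked peak-minus-minimum fluorescence over baseline, integrated ratio, B score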
MrgX1 antag: blocks BAM8-22 activation of human MrgX1 receptor. B-score at 10 µM. Q96LB2. 310,000 tested, 1.3% active. MRGX1-HEK293 calcium flux, Fluo-4, BAM8-22 antagonism; hits give low values;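 active = calcium-response B-score plate-corrected more than 3 library SD below zero, starting fluorescence within 5 deviations, no agonist response on first addition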;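 note: peak minus trough fluorescence over baseline after final BAM8-22 challenge near maximal dose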
Target sequence (Q96LB2 whole entry, looked up): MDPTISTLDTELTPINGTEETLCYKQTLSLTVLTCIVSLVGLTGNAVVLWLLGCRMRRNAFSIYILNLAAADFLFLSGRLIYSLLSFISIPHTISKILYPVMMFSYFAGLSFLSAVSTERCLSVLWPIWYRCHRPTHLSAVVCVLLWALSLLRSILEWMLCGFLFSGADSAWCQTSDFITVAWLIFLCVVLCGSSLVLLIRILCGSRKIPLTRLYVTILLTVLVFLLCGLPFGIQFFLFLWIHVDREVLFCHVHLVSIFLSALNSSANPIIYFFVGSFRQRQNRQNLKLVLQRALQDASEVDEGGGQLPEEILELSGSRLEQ
MrgX1 agonist: human MrgX1 receptor agonism, primary screen | MrgX1-HEK293 cells, Fluo-4 calcium fluorescence, agonist mode; hits give high values | B-score at 10 µM | 310,000 tested, 0.44% active | AID 588627;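 active = calcium response B-score plate-corrected fluorescence ratio at least 3 library SD, with starting fluorescence B-score inside 5 SD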
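Material – MrgX1-expressing HEK293 cells · Input – 15,000 cells seeded per well · Dosing – compound as first of three additions · Times – overnight seeding, then 1 h dark dye loading · Measured by – kinetic Fluo-4 NW fluorescence of intracellular calcium · Read-out – B-scored fluorescence response ratio · Benchmarks – positive and negative control wells on each plate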
MrgX1 PAM: allosterically activates human MrgX1 receptor signaling; Q96LB2; MrgX1-HEK293, Fluo-4 calcium flux, FDSS; hits give high values; B-score at 10 µM; 310,000 tested, 0.63% active;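 active = plate-corrected calcium response at least 3 library SD above typical, normal starting fluorescence, not activating the receptor alone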;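 note: compound read alongside a low EC10 to EC30 dose of BAM8-22 agonist; peak minus trough fluorescence over baseline measured at the second addition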
RGS4 inh: inhibitors of human RGS4. AID 463165. B-score at 10 µM. P49798. HEK293 M3R/RGS4 inducible, Fluo-4 calcium flux; hits give high values; triggered by carbachol at its EC20. 310,000 tested, 0.45% active;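 active = B-score, a plate-corrected calcium signal, over three deviations above library mean, with baseline fluorescence within five deviations of library mean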;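 note: RGS4 expression induced by doxycycline in cells with stable M3 receptor; B-score is computed from the integrated fluorescence ratio over baseline after carbachol; higher B-score means a larger calcium signal and so more RGS4 inhibition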
Target sequence (P49798 whole entry, looked up): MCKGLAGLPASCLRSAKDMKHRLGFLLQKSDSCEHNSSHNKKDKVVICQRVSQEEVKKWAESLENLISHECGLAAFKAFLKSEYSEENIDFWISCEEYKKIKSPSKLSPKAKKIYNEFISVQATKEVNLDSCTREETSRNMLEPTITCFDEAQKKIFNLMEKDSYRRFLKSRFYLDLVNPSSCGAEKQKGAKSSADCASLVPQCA
MrgX1 PAM conf: confirmation of human MrgX1 receptor positive allosteric modulators. shares compounds with MrgX1 PAM. MrgX1-HEK293, Fluo-4 calcium fluorescence, FDSS. activation (ratio percentage), % at 10 µM. 1,200 tested, 13% active. AID 602413;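 active = ratio at least 3 SD above the weak peptide control, stable starting fluorescence, no direct agonism earlier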;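 note: compound followed by low BAM8-22 agonist challenge near EC20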
HEK293 Ca flux: activity in parental HEK293 cells lacking MrgX1; AID 624111; shares compounds with MrgX1 antag; 4,000 tested, 2% active; fluorescence ratio F(max-min)/F0 at 10 µM; Fluo-4 calcium fluorescence, FDSS;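 active = duplicate-averaged calcium fluorescence ratio at least three times the standard deviation of buffer wells, a nonspecific response in parental cells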
HEK293 Ca counter: counter-screen for MrgX1 allosteric activators: effect in parental HEK293 cells | shares compounds with MrgX1 antag | parental HEK293 calcium flux, Fluo-4 fluorescence ratio; hits give high values | fluorescence ratio F(max-min)/F0 at 10 µM | 4,000 tested, 0.4% active | AID 624114;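 active = calcium fluorescence ratio, averaged over duplicates, at least 3 SD of the buffer-well ratio, meaning a nonspecific response in receptor-free cells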;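 note: untransfected parental HEK293 lacking MrgX1 used as counterscreen for MrgX1 allosteric activators; fluorescence change taken during the second addition on a kinetic imager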
HEK293 Ca cntr2: counter-screen for MrgX1 activators: effect in parental HEK293 cells | fluorescence ratio F(max-min)/F0 at 10 µM | shares compounds with MrgX1 antag | Fluo-4 calcium fluorescence (FDSS); hits give high values | 4,000 tested, 8.7% active;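 active = calcium fluorescence ratio at least three times the spread of buffer wells, meaning a non-specific response in parental cells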
Numbers without * were called inactive; i = inactive; . = no result shown.

SMILES	RGS4 pot	MrgX1 antag	MrgX1 agonist	MrgX1 PAM	RGS4 inh	MrgX1 PAM conf	HEK293 Ca flux	HEK293 Ca counter	HEK293 Ca cntr2
Nc1nc(OCC(F)(F)F)cc(Oc2ccccc2F)n1	i	i	i	9.77*	i	i	i	i	i
N#CC1=C(N)Oc2c(ccc3ccccc23)C1c1ccsc1 (stereo not drawn)	i	i	i	14*	i	i	i	i	i
CCN1CCc2c(OCc3ccccc3)cccc2C1=O	i	i	i	11.4*	i	i	i	i	i
Cc1ccc(-c2csc3nc(SCC(=O)Nc4ccc(Cl)c(C(=O)O)c4)[nH]c(=O)c23)cc1	i	i	i	i	i	.	.	.	.
CC1Sc2ccc(Cl)cc2-c2nc(N)ncc21 (stereo not drawn)	i	i	i	11*	i	i	i	i	i
CCN(CC)S(=O)(=O)c1ccc(-n2c(=O)c(C(C)C)c(C)n2C)cc1	i	i	i	i	i	.	.	.	.
CCOC(=O)c1nn(-c2ccc(Cl)cc2)c(=O)c(C#N)c1C	i	i	i	i	i	.	.	.	.
Cc1ccc(N2CC(C(=O)Nc3ccc(C)c(S(=O)(=O)N(C)C)c3)CC2=O)cc1 (stereo not drawn)	i	i	i	10.1*	i	i	i	i	i
Cn1nccc1NC(=O)COCC(=O)O	i	i	i	i	i	.	.	.	.
Cc1ccc(S(=O)(=O)C2(C(=O)NC3CCCC3)CC2)cc1	i	i	i	i	i	.	.	.	.
O=C(Nc1ccc(F)cc1F)c1ccco1	i	i	i	7.55*	i	i	i	i	i
COc1cc(CNC(C)C23CC4CC(CC(C4)C2)C3)cc(OC)c1OC (stereo not drawn)	i	i	i	i	i	.	.	.	.
CC1CCCC(NC(=O)Cn2cc3c(n2)CCCCC3)C1C (stereo not drawn)	i	i	i	6.52*	i	i	i	i	i
Cc1ccc(NC(=S)NNC(=O)CSc2nc3ccccc3c(=O)n2-c2ccc(C)cc2)cc1	i	i	i	20.7*	i	i	i	i	i
CCc1[nH]nc2c1C(c1ccc(C)o1)C(C#N)=C(N)O2 (stereo not drawn)	i	i	i	7.59*	i	i	i	i	i
CC(C)(C)c1nnc(NS(=O)(=O)c2cc(Cl)ccc2Cl)s1	i	i	i	11.8*	i	i	i	i	i
Cc1cc(C)c2c(=O)n(CC(=O)Nc3ccc(Br)c(C)c3)sc2n1	i	i	i	7.05*	i	i	i	i	i
Cc1cc(C)c2nc(N3CCC(C(=O)NCC4CCCO4)CC3)sc2c1 (stereo not drawn)	i	i	i	i	i	.	.	.	.
CCCCC1(C)NC(=O)c2c(C)sc(C(=O)OCC)c2N1 (stereo not drawn)	i	i	i	8.33*	i	i	i	i	i
Cc1cccc(NS(=O)(=O)c2cc(C(=O)N3CCCCCC3)ccc2C)c1	i	i	i	i	i	.	.	.	.
CCOc1ccc(C)cc1S(=O)(=O)n1cnc2ccccc21	i	i	i	i	i	.	.	.	.
COc1ccc(CCC(=O)Nc2nnc(C)s2)cc1	i	i	i	i	i	.	.	.	.
O=C(Cc1ccc2c(c1)CCCC2)Nc1ccccc1Br	i	i	i	7.33*	i	i	i	i	i
O=C(C1CCCO1)N1CCN(S(=O)(=O)c2ccc(Cl)cc2)CC1 (stereo not drawn)	i	i	i	15.2*	i	i	i	i	i
CCCCc1ccc(-n2c(Cc3cccs3)n[nH]c2=S)cc1	i	i	i	i	i	.	.	.	.
SMILES	RGS4 pot	MrgX1 antag	MrgX1 agonist	MrgX1 PAM	RGS4 inh	MrgX1 PAM conf	HEK293 Ca flux	HEK293 Ca counter	HEK293 Ca cntr2
O=C(Nc1nnc(SCC(=O)N2CCCCC2)s1)c1cccs1	i	i	i	7.07*	i	i	i	i	i
CCN1C(=O)C(NC(C)=O)c2cc(OC)ccc21 (stereo not drawn)	i	i	i	i	i	.	.	.	.
CC(C)N(C(C)C)S(=O)(=O)c1ccc(N2CCc3ccccc3C2)nc1	-7.1*	i	i	8.37*	i	i	i	i	i
COc1ccc(C(=O)NCC(=O)OCC(=O)c2ccc3c(c2)NC(=O)CO3)cc1	i	i	i	7.56*	i	i	i	48*	i
CC(c1ccccc1)C1CC(=O)N(Cc2ccco2)C1=O (stereo not drawn)	i	i	i	i	i	.	.	.	.
CCOC(=O)C1C(=O)NC(N2CCCCC2)=NC1c1ccccc1 (stereo not drawn)	i	i	i	8.86*	i	i	i	i	i
Cc1ccc(S(=O)(=O)NC(=S)NC2CCCCC2)cc1	i	i	i	9.98*	i	i	i	i	i
CC1Sc2ccc(S(=O)(=O)N3CCC(C(=O)NCc4ccccc4)CC3)cc2NC1=O (stereo not drawn)	i	i	i	i	i	.	.	.	.
O=C(CC1SCCNC1=O)Nc1ccc(F)c(Cl)c1 (stereo not drawn)	i	i	i	9.91*	i	i	i	i	i
Cc1c(NC(=O)c2cc(-n3cnnc3)ccc2Cl)cccc1-c1nc2ccccc2s1	i	i	i	i	i	.	.	.	.
CCOc1cccc(CNc2ccc(O)cc2)c1OCc1ccc(Cl)cc1Cl	i	i	i	i	i	.	.	.	.
CC(OC(=O)CN1C(=O)c2ccccc2C1=O)C(=O)NC1CCCC1 (stereo not drawn)	i	i	i	i	i	.	.	.	.
O=C(Cn1cc2c(n1)CCCC2)Nc1ccccc1Cl	i	i	i	13.3*	i	i	i	i	85.6*

Assay outcomes as filed in PubChem BioAssay.
